From publication PMC10433104 (Journal of medicinal chemistry, 2023) come the findings set out here.

For this test, the target named is PDE4D7-S129D (PDE4D*) (Homo sapiens, UniProt Q08499, S190D). In words: PDE4 enzyme inhibition assay. The class given is biochemical. Conditions: ratio of IC50 for PDE4B* over that for PDE4D*. In outline: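 Mutationally activated dimeric enzymes were used: PDE4D7-S129D (PDE4D*) and PDE4B1-S133D (PDE4B*). PDE4B served as the comparator for the PDE4 subtypes. Activity was read with a real-time coupled enzyme assay rather than a fluorescein-labelled cAMP substrate. An IC50 was obtained against each enzyme, and selectivity was taken as PDE4B* IC50 divided by PDE4D* IC50 (B/D ratio).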
PDE4D7-S129D (PDE4D*), sequence (Q08499 1-748 isoform Q08499-11 S129D, species assumed): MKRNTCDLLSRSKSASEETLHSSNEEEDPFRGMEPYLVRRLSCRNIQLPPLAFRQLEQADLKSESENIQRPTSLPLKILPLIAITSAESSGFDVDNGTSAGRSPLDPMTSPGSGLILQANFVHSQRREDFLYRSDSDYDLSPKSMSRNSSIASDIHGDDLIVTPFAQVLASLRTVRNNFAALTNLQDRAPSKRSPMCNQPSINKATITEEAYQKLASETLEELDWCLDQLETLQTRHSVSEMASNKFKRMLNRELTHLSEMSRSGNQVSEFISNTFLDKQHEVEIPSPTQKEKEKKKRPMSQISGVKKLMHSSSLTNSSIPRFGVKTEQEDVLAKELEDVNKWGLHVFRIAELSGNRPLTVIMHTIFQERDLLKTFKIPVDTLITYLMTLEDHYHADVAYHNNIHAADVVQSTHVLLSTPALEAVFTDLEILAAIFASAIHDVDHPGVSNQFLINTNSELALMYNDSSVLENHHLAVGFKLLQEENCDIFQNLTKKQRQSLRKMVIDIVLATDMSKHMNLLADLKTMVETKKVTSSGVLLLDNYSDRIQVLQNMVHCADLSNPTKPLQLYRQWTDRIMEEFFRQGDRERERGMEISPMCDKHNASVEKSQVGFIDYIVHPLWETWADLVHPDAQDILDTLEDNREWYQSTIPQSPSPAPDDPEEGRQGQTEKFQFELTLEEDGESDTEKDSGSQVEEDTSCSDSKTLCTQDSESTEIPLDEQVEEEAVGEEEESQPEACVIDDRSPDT
In the case of `FC(F)Oc1cccc(-c2nc(Cn3ccnc3)ccc2OCc2ccccc2)c1` [Compound 59, 6-((1H-Imidazol-1-yl)methyl)-3-(benzyloxy)-2-(3(difluoromethoxy)phenyl)pyridine], the “Selectivity B/D” value is more than 57.

In the case of `COc1ccc(Cn2ncnn2)nc1-c1cccc(OC(F)F)c1` [Compound 34, 6-((2H-Tetrazol-2-yl)methyl)-2-(3-(difluoromethoxy)phenyl)-3methoxypyridine], the “Selectivity B/D” value is more than 472.

In the case of `COc1ccc(Cc2ccc(CCO)cc2)nc1-c1cccc(OC(F)F)c1` [Compound 53, 2-(4-((6-(3-(Difluoromethoxy)phenyl)-5-methoxypyridin-2-yl)methyl)phenyl)ethan-1-ol], the “Selectivity B/D” value is more than 2519.

On to `COc1ccc(Oc2cn[nH]c2)nc1-c1cccc(OC(F)F)c1` [Compound 18, 6-((1H-Pyrazol-4-yl)oxy)-2-(3-(difluoromethoxy)phenyl)-3-methoxypyridine], for which the “Selectivity B/D” value is listed as more than 6.

`COc1ccc(Cn2cnc(C(F)(F)F)n2)nc1-c1cccc(OC(F)F)c1` [Compound 31, 2-(3-(Difluoromethoxy)phenyl)-3-methoxy-6-((3-(trifluoromethyl)-1H-1,2,4-triazol-1-yl)methyl)pyridine]: the “Selectivity B/D” value was more than 13.

As to `COc1ccc(Cn2cccn2)nc1-c1cccc(F)c1` [Compound 24, 6-((1H-Pyrazol-1-yl)methyl)-2-(3-fluorophenyl)-3-methoxypyridine], the “Selectivity B/D” value is on record as more than 2.

With `COc1ccc(Nc2cn[nH]c2)nc1-c1cccc(C(F)(F)F)c1` [Compound 13, 5-Methoxy-N-(1H-pyrazol-4-yl)-6-(3-(trifluoromethyl)phenyl)pyridin-2-amine], the “Selectivity B/D” value is recorded as more than 2.

Consider `COc1cccc(-c2nc(COc3cn[nH]c3)ccc2OC(F)F)c1` [Compound 40, 6-(((1H-Pyrazol-4-yl)oxy)methyl)-3-(difluoromethoxy)-2-(3methoxyphenyl)pyridine], for which the “Selectivity B/D” value is recorded as more than 27.

`COc1cccc(-c2nc(Cc3ccc(CCCO)cc3)ccc2OC(F)F)c1` [Compound 56, 3-(4-((5-(Difluoromethoxy)-6-(3-methoxyphenyl)pyridin-2-yl)methyl)phenyl)propan-1-ol]: the “Selectivity B/D” value is reported as more than 420.

For `Fc1ccc(Cc2cn[nH]c2)nc1-c1cccc(Cl)c1` [Compound 10, 6-((1H-Pyrazol-4-yl)methyl)-2-(3-chlorophenyl)-3-fluoropyridine], the “Selectivity B/D” value is on record as more than 13.

Consider `COc1cccc(-c2nc(Cn3cnc(C(F)(F)F)n3)ccc2OC(F)F)c1` [Compound 44, 3-(Difluoromethoxy)-2-(3-methoxyphenyl)-6-((3-(trifluoromethyl)-1H-1,2,4-triazol-1-yl)methyl)pyridine], for which the “Selectivity B/D” value was more than 13.

As for `FC(F)Oc1cccc(-c2nc(Cc3cn[nH]c3)ccc2OCc2ccccc2)c1` [Compound 57], the “Selectivity B/D” value was more than 61.

Regarding `COc1ccc(Cc2ccc(CCCO)cc2)nc1-c1cccc(OC(F)F)c1` [Compound 54, 3-(4-((6-(3-(Difluoromethoxy)phenyl)-5-methoxypyridin-2-yl)methyl)phenyl)propan-1-ol], the “Selectivity B/D” value is more than 621.

As to `COc1cccc(-c2nc(Nc3cn[nH]c3)ccc2OC(F)F)c1` [Compound 20, 5-(Difluoromethoxy)-6-(3-methoxyphenyl)-N-(1H-pyrazol-4-yl)pyridin-2-amine], the “Selectivity B/D” value is reported as more than 15.

For `FC(F)Oc1cccc(-c2nc(Cc3ccncc3)ccc2OCc2ccccc2)c1` [Compound 58, 3-(Benzyloxy)-2-(3-(difluoromethoxy)phenyl)-6-(pyridin-4ylmethyl)pyridine], the “Selectivity B/D” value is on record as more than 13.

As to `COc1ccc(Cn2cncn2)nc1-c1cccc(OC(F)F)c1` [Compound 32, 6-((1H-1,2,4-Triazol-1-yl)methyl)-2-(3-(difluoromethoxy)phenyl)3-methoxypyridine], the “Selectivity B/D” value was more than 649.

For `COc1cccc(-c2nc(Cn3cncn3)ccc2OC(F)F)c1` [Compound 45, 6-((1H-1,2,4-Triazol-1-yl)methyl)-3-(difluoromethoxy)-2-(3methoxyphenyl)pyridine], the “Selectivity B/D” value is more than 238.

With `COc1cccc(-c2nc(Cn3ncnn3)ccc2OC(F)F)c1` [Compound 47, 6-((2H-Tetrazol-2-yl)methyl)-3-(difluoromethoxy)-2-(3methoxyphenyl)pyridine], the “Selectivity B/D” value is more than 575.
